Reference: ChEMBL document CHEMBL1150864, “Antimalarial compounds from Rhaphidophora decursiva” (J Nat Prod, 2001)
Converted amounts (≈) assume the structure as drawn.

Columns and labels:
Plasmodium falciparum [1] = assay: Antiplasmodial activity against chloroquine-sensitive Plasmodium falciparum D6 by [3H]hypoxanthine uptake; type: functional, organism-based
Summary of the method: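 P. falciparum D6 kept in type A+ human erythrocytes (RPMI-1640, NaHCO3, HEPES, hypoxanthine, 10% Albumax II) under 5% O2/5% CO2/90% N2 at 37 °C. Plated at 0.5-1% parasitemia, 1% hematocrit with serial dilutions from 4 mg/mL stock, triplicate; 24 h, then 0.5 μCi [3H]hypoxanthine for 18 h more. Scintillation counting; IC50 by nonlinear regression versus zero-drug controls.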

[2] = Cytotoxicity against human KB cells after 72 hrs; type: cell-based; conditions: read-out: ED50
[3] = Selectivity index, ratio of ED50 for human KB cells to IC50 for chloroquine-resistant Plasmodium falciparum W2; type: functional
Plasmodium falciparum [4] = assay: Antiplasmodial activity against chloroquine-resistant Plasmodium falciparum W2 by [3H]hypoxanthine uptake; type: functional, organism-based
Summary of the method: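 P. falciparum W2 grown in type A+ human erythrocytes in RPMI-1640 with NaHCO3, HEPES, hypoxanthine and 10% Albumax II, 5% O2/5% CO2/90% N2, 37 °C. Samples from 4 mg/mL stock tested in triplicate at 0.5-1% parasitemia, 1% hematocrit. After 24 h, 0.5 μCi [3H]hypoxanthine added for 18 h more; IC50 by nonlinear regression, zero-drug controls as 100%.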

[5] = Selectivity index, ratio of ED50 for human KB cells to IC50 for chloroquine-sensitive Plasmodium falciparum D6; type: functional

Structure (SMILES)	IC50 (Plasmodium falciparum [1]; D6) [µg/mL]	CC50 at 72 h [2] [µg/mL]	Selectivity Index [3]	IC50 (Plasmodium falciparum [4]) [µg/mL]	Selectivity Index [5]	IC50 (Plasmodium falciparum [1]; D6, 42 h) [µg/mL]
COc1cc(O)cc2c1C(=O)OOC(C)CCCCC/C=C/2 (stereo unspecified) [RHAPHIDECURPEROXIN]	0.54 (≈ 1.76 µM)	4 (≈ 13.1 µM)	1	0.42 (≈ 1.37 µM)	0.7	
COc1cc([C@H]2OC[C@H]3[C@@H]2CO[C@@H]3c2cc(OC)c(O)c(OC)c2)ccc1O						> 10
C=CCc1cc(OC)c(O[C@H](C)[C@@H](O)c2cc(OC)c(OC)c(OC)c2)c(OC)c1 [RHAPHIDECURSINOL B]	5.37 (≈ 12.8 µM)	10 (≈ 23.9 µM)	2	4.68 (≈ 11.2 µM)	1	
COc1cc([C@@H]2OC[C@H]3[C@@H]2CO[C@H]3c2ccc(O)c(OC)c2)ccc1O [(-)-PINORESINOL]						> 10
COc1cc([C@@H]2O[C@@H](c3cc(OC)c(OC)c(OC)c3)[C@H](C)[C@H]2C)cc(OC)c1OC [GRANDISIN]	1.51 (≈ 3.49 µM)	14 (≈ 32.4 µM)	8	1.48 (≈ 3.43 µM)	7	
C=C[C@H]1CN2CC[C@H]1C[C@H]2[C@H](O)c1ccnc2ccc(OC)cc12 [QUININE]	0.009 (≈ 0.0277 µM)	> 20	>490	0.041 (≈ 0.126 µM)	>2000	
C/C=C/c1cc(OC)c(O[C@H](C)[C@@H](O)c2cc(OC)c(OC)c(OC)c2)c(OC)c1 (relative stereo) [POLYSYPHORIN]	0.404 (≈ 0.965 µM)	2 (≈ 4.78 µM)	6	0.368 (≈ 0.879 µM)	5	
CCCCNC(=O)c1ccccc1						> 10
CCCCCC1(O)OC(=O)C(C)=C1C (stereo unspecified)						> 10
C[C@@H]1CC[C@H]2[C@@H](C)C(=O)O[C@@H]3O[C@@]4(C)CC[C@@H]1[C@]32OO4 [ARTEMISININ]		> 20	>10000	0.002 (≈ 0.00708 µM)	>10000	
CC(=O)/C=C/[C@@]1(O)C(C)=CC(=O)CC1(C)C						> 10
COc1cc([C@H]2O[C@@H](c3cc(OC)c(OC)c(OC)c3)[C@H](C)[C@H]2C)cc(OC)c1OC [EPIGRANDISIN]	> 10	16 (≈ 37 µM)	4	3.34 (≈ 7.72 µM)	<2	
COc1cc([C@@H]2OC[C@@H]3[C@H]2CO[C@H]3c2cc(OC)c(O)c(OC)c2)cc(OC)c1O						> 10
COc1cc([C@H]2OC[C@@H]3C(=O)OC[C@@H]32)cc(OC)c1O						> 10
